Series [1] relates to MDA-MB-231 cells. Briefly: clonogenic survival assay. Type of series: cell-based, human. An outline of the steps: (§1)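 Cells in RPMI 1640/10% FBS were exposed in 6-well plates for 16 h to etoposide or doxorubicin with or without test compound (1 μM), or to test compound alone. Cells then harvested and reseeded in drug-free medium. Colonies stained with crystal violet after 10-14 days and counted automatically. Fold enhancement = survival with cytotoxic alone / survival with cytotoxic + 1 μM test compound. Means ± SD, n = 3.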

Another series concerns the target PI-3K γ (Homo sapiens, UniProt P48736). As to the kind of experiment: cell-free assay, PI-3K isoforms. Format: biochemical. Conditions: Supplementary Figure 1.
Series [2] concerns MDA-MB-231 cells. As to the kind of experiment: cell growth inhibition, SRB assay, 5-day continuous exposure. Format: cell-based. Conditions: Homo sapiens, MDA-MB-231, 120 h. The method in brief:
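Human cancer cells in RPMI 1640 with 10% FBS, penicillin/streptomycin, at 37 °C and 5% CO2. Test compound (10 mM DMSO stock) given by continuous exposure for 5 days. Growth measured by SRB assay. […] Means ± SD of 3 independent experiments.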
On the technique in general: Sulforhodamine B stains cellular protein and so reports cell mass.

Another series concerns SW620 cells. As to the kind of experiment: clonogenic survival assay. Type of series: cell-based, human.
The subject of the next series is T47D cells. As to the kind of experiment: clonogenic survival assay. Format: cell-based, human. The method in brief:
as §1

For another series, the system named is SW620 xenografts. Briefly: anti-tumour efficacy study, SW620 xenografts. Format: in vivo, mice. The method in brief: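 Female athymic CD1-nu/nu mice with s.c. SW620, n = 5/group, treated once tumours were palpable (~5 × 5 mm, day 8-10). Controls: saline i.p. daily. Test compound 10 mg/kg i.p. for 5 days. Etoposide phosphate 11.35 mg/kg i.p. (10 mg/kg etoposide) daily × 5. Combination: test compound i.p. once or twice daily × 5, first dose just before etoposide. Caliper volume a²×b/2; median RTV (day 0 = 1); time to RTV4.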

The subject of the next series is V3-YAC cells. Briefly: clonogenic survival assay, DNA-PKcs-proficient cells. Type of series: cell-based, Chinese hamster. An outline of the steps:
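Chinese hamster ovary V3 cells (DNA-PKcs-deficient) and V3-YAC cells (human DNA-PKcs on YAC; kept under G-418 500 μg/ml) in RPMI 1640/10% FBS. Etoposide alone or with 1 μM test compound, or test compound alone, for 16 h. Reseeded drug-free. Crystal violet colony counts after 10-14 days. Fold enhancement as survival ratio. Means ± SD of 3 independent experiments.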

For the next series, the system named is PI-3K. As to the kind of experiment: PI-3K-dependent AKT phosphorylation. Conditions: read-out: IC50 PI-3K-mediated AKT phosphorylation; MCF7 cells, IGF-1 stimulated. Type of series: cell-based, human. An outline of the steps:
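MCF7 cells in RPMI 1640/10% FBS. Exposed to a concentration range of test compound for 1 h, then 50 ng/ml IGF-1 for 30 min. Western blot of AKT Ser473 relative to total AKT. Rise above unstimulated baseline in treated cells expressed as % of the rise in control cells. Mean of three independent experiments fitted to a sigmoidal dose-response curve for IC50.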

Each structure is given as a SMILES string. Where “and” joins values, the source holds several entries; their conditions need not be identical. Equal values may be shown once.

Sequence of PI-3K γ (P48736 whole entry, species assumed, canonical isoform): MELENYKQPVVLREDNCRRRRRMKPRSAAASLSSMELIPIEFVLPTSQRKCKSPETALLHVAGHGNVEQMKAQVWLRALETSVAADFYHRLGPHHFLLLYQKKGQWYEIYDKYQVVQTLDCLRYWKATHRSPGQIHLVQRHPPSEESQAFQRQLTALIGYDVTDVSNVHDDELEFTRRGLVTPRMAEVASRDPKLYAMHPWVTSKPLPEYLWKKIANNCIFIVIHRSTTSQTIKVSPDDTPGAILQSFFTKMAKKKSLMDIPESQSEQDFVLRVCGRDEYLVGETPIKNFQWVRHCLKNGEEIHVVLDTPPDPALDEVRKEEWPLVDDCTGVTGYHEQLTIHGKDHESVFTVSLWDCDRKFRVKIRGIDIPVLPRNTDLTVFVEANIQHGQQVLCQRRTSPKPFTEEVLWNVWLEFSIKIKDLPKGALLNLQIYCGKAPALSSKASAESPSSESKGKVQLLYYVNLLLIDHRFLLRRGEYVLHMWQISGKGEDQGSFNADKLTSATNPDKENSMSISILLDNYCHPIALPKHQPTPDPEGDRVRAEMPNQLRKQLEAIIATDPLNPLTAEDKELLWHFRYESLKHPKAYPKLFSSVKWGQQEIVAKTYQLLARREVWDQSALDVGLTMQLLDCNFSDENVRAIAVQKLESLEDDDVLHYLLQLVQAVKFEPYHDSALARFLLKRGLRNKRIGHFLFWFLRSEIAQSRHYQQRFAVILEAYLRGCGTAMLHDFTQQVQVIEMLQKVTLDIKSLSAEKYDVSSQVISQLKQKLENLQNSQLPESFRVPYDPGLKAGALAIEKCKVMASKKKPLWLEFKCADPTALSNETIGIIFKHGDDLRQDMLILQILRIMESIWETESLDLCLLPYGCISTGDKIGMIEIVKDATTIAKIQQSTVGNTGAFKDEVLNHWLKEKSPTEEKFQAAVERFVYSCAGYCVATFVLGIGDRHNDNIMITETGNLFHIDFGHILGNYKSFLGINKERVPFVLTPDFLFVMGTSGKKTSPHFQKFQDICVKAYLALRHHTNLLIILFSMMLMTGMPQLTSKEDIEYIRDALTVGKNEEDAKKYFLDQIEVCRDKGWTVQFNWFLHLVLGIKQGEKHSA

The GI50 is the concentration that inhibits growth by half. A lower GI50 goes with greater sensitivity of the cells. What is called inhibition is the relative decrease from the control value, in per cent. The IC50 is the concentration that gives 50% inhibition. As to `CCN1CCN(CC(=O)Nc2ccc(-c3cccc4c(=O)cc(N5CCOCC5)oc34)c3sc4ccccc4c23)CC1` [KU-0060648, 2-(4-ethylpiperazin-1-yl)-N-(4-(2-morpholino-4-oxo-4H-chromen-8-yl)dibenzo[b,d]thiophen-1-yl)acetamide], the “Fold enhancement of doxorubicin cytotoxicity (survival cytotoxic alone/survival cytotoxic + 1 μM KU-0060648)” value in the series with MDA-MB-231 cells [1] (MDA-MB-231, 100 nM doxorubicin, 16 hr) was 3.8±0.6 fold; in the series on SW620 cells (SW620, 100 nM doxorubicin, 16 hr) it was 12 fold and 12±8 fold; in the series on T47D cells (100 nM doxorubicin, 16 hr) it was 58±35 fold. The “overall cell survival (clonogenic)” value with MDA-MB-231 cells [1] (MDA-MB-231, 1 μM, 16 hr exposure, single agent) is 41%; with SW620 cells (SW620, 1 μM, 16 hr exposure, single agent) it was at least 80%; in the series on T47D cells (1 μM, 16 hr exposure, single agent), at least 80%. The “potency rank among the four PI-3K isoforms” value at PI-3K γ is “least potency”. Besides, growth in the series on MDA-MB-231 cells [2] was halved (GI50) at 1 µM. Further, in the series on MDA-MB-231 cells [2] (read-out: inhibition of cell growth), the inhibition at 1 µM is over 50%. For the same molecule, the “maximum body weight loss” value in the series on SW620 xenografts (SW620 tumour-bearing mice) is on record as “no body weight loss”. Besides, in the series on SW620 xenografts (in both SW620 and MCF7 xenografts), the “fold increase of etoposide-induced tumour growth delay” value was “up to 4.5 fold”. Moreover, the “fold enhancement of etoposide cytotoxicity” value with V3-YAC cells (1 μM KU-0060648, 16 hours) was over 13 fold. In addition, the “reduction in cell viability, compound alone” value in the series with V3-YAC cells (1 μM, 16 hours) is listed as under 15%. In addition, in the series with PI-3K, the IC50 is 0.039 µM and 0.04 µM.
